A word on the GI50: it is the concentration that inhibits growth by half. One may read the IC50 as the midpoint of a concentration-inhibition curve.

Calls of active or inactive are those of the source. No cut-off for these calls is given here.

18 compounds from ChEMBL document CHEMBL4308900, “Synthesis and identification of 2,4-bisanilinopyrimidines bearing 2,2,6,6-tetramethylpiperidine-N-oxyl as potential Aurora A inhibitors” (Bioorg Med Chem, 2019) can be followed below.

Experiment [1] relates to HeLa. In words: Antiproliferative activity against human HeLa cells after 48 hrs by MTT assay. It counts as functional. Put shortly: (§1)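 MTT assay: cells attached 4–6 h at 37 °C, 5% CO2, then exposed 48 h to graded concentrations from DMSO stocks; 5 mg/mL MTT added for 4 h, formazan dissolved in DMSO, absorbance at 490 nm. GI50 from log plot of percent of control versus concentration; mean of three independent experiments.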
A general note: Tetrazolium dyes change colour on reduction, which living cells bring about.

The next experiment has as its system A549. In words: Antiproliferative activity against human A549 cells after 48 hrs by MTT assay. Format: functional. Put shortly:
as §1

Another experiment concerns HepG2. In words: Antiproliferative activity against human HepG2 cells after 48 hrs by MTT assay. It counts as functional. In a few lines:
as §1

In another experiment the test system is LoVo. In words: Antiproliferative activity against human LoVo cells after 48 hrs by MTT assay. Format: functional. Put shortly: as §1
The next experiment deals with T1, Aurora kinase A (Homo sapiens, UniProt O14965).
T1 sequence (O14965 whole entry): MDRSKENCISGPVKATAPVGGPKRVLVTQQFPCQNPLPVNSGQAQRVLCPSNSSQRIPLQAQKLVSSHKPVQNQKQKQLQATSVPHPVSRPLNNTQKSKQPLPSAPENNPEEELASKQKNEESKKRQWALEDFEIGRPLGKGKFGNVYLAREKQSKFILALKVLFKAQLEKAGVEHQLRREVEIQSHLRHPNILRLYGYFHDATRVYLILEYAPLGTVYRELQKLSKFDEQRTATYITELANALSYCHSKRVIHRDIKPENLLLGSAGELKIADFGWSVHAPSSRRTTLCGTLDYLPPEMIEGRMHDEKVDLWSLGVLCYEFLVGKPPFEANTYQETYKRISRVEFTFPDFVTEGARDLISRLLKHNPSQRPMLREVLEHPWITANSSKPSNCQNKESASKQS
Nature of the experiment: Inhibition of Aurora A (unknown origin) using kemptide acetate salt as substrate after 30 mins by kinase-Glo luminescence method. For orientation: In Kinase-Glo more light means more ATP remaining.

The target in the next experiment is Aurora kinase B (Homo sapiens, UniProt Q96GD4). Nature of the experiment: Inhibition of Aurora B (unknown origin) using kemptide acetate salt as substrate after 30 mins by kinase-Glo luminescence method.
Sequence of Aurora kinase B (Q96GD4 whole entry): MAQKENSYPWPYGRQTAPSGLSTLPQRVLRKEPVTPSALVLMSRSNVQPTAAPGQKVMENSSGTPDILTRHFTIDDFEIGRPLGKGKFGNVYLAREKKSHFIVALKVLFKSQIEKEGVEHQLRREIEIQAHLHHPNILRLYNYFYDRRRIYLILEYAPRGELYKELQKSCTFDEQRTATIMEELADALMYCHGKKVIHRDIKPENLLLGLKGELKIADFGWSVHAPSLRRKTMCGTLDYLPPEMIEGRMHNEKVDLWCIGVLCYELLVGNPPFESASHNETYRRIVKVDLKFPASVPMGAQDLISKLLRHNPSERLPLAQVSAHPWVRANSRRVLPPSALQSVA
The subject of experiment [2] is HeLa. Nature of the experiment: Induction of microtubule disruption in human HeLa cells at 1 uM after 24 hrs by DAPI staining based immunofluorescence microscopic analysis. Format: functional, cell-based. Put shortly:
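HeLa cells on coverslips treated 24 h (0.1 or 1 μM; DMSO control); fixed in 4% paraformaldehyde, permeabilised in 0.1% Triton X-100 with 2% BSA, anti-α-tubulin overnight at 4 °C, FITC secondary 2 h room temperature, DAPI for DNA; confocal imaging.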

In experiment [3] the test system is HeLa. In words: Cell cycle arrest in human HeLa cells assessed as accumulation at G1 phase at 5 uM after 12 hrs by propidium iodide staining-based flow cytometric analysis (reference value: 70.68%). It counts as functional. In a few lines: (§2)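 HeLa cells exposed 12 h to 1 or 5 μM compound diluted from DMSO (DMSO control), fixed, stained with propidium iodide; DNA content measured by flow cytometry and G1, S, G2/M fractions calculated from the DNA histogram.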

Experiment [4] concerns HeLa. Nature of the experiment: Cell cycle arrest in human HeLa cells assessed as accumulation at S phase at 5 uM after 12 hrs by propidium iodide staining-based flow cytometric analysis (reference value: 5.74%). Format: functional. In a few lines:
as §2
For orientation: Flow cytometry measures light scatter and fluorescence of single cells or particles in a stream.

For experiment [5], the system named is HeLa. In words: Cell cycle arrest in human HeLa cells assessed as accumulation at G2/M phase at 5 uM after 12 hrs by propidium iodide staining-based flow cytometric analysis (reference value: 23.57%). Format: functional. In a few lines:
as §2

The subject of experiment [6] is HeLa. Nature of the experiment: Cell cycle arrest in human HeLa cells assessed as decrease in cyclin B1 protein expression at 5 uM after 12 hrs by Western blot analysis. It counts as functional, cell-based. In a few lines: (§3)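 HeLa cells treated 12 h (0.1, 1, 5 μM for apoptosis proteins); lysed in Tris pH 7.5/NP-40/SDS buffer with protease inhibitors, equal protein on 10% SDS-PAGE, PVDF, 5% BSA block, primary antibodies overnight at 4 °C, β-actin loading control; mean ± SD.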

The test system of experiment [7] is HeLa. Nature of the experiment: Cell cycle arrest in human HeLa cells assessed as decrease in cdc2 protein expression at 5 uM after 12 hrs by Western blot analysis. It counts as functional, cell-based. Put shortly:
as §3

For the compound `CC1(C)CC(NC(=O)c2ccc(Nc3nc(Nc4ccc(C(=O)O)cc4)ncc3Br)cc2)CC(C)(C)N1[O]`, the GI50 is above 100 µM in the experiment with HeLa [1], above 100 µM in the experiment with A549, 35.8 µM in the experiment with HepG2 and above 100 µM in the experiment on LoVo.
As to `CC1(C)CC(NC(=O)c2ccc(Nc3ncc([N+](=O)[O-])c(Nc4cccc(Cl)c4)n3)cc2)CC(C)(C)N1[O]`, the concentration for 50% growth inhibition (GI50) in the experiment on HeLa [1] worked out at 43.2 µM; with A549 (A549, 48 h), 31.3 µM; in the experiment with HepG2 (HepG2, 48 h), 42.1 µM; in the experiment with LoVo it was 67.8 µM. Also, the IC50 worked out at 0.00062 µM at Aurora kinase A and 0.0195 µM on Aurora kinase B.
For `CC1(C)CC(NC(=O)c2ccc(Nc3ncc([N+](=O)[O-])c(Nc4ccc(C(=O)Nc5ccccc5Cl)cc4)n3)cc2)CC(C)(C)N1[O]`, the GI50 in the experiment with HeLa [1] is 23.2 µM; in the experiment on A549 (A549, 48 h), 2.5 µM; in the experiment on HepG2 (HepG2, 48 h) it was 3.4 µM; in the experiment with LoVo it was 28.5 µM. Besides, the IC50 turned out to be 0.00548 µM on Aurora kinase A and 0.00307 µM on Aurora kinase B.
Take `CC1(C)CC(NC(=O)c2ccc(Nc3ncc(Cl)c(Nc4ccccc4Cl)n3)cc2)CC(C)(C)N1[O]`: the GI50 in the experiment on HeLa [1] turned out to be 10.2 µM; with A549 (A549, 48 h) it was 3.6 µM; in the experiment on HepG2 (HepG2, 48 h) it was 1.6 µM; with LoVo it was 3.2 µM. Moreover, the concentration for half-maximal inhibition (IC50) is 0.00019 µM on Aurora kinase A and 0.00029 µM on Aurora kinase B.
On to `Cc1cc(Nc2cc(N3CCN(C)CC3)nc(Sc3ccc(NC(=O)C4CC4)cc3)n2)n[nH]1`, for which the GI50 worked out at 46.2 µM in the experiment on HeLa [1], 35.8 µM in the experiment on A549, 53.3 µM in the experiment with HepG2 and 45.3 µM with LoVo. In addition, the result in the experiment with HeLa [2] was inactive. For the same compound, the Activity is 34.4% in the experiment with HeLa [3], 26.6% in the experiment with HeLa [4] and 39% in the experiment on HeLa [5]. In addition, the outcome in the experiment on HeLa [6] and with HeLa [7] was Active.
`CC1(C)CC(NC(=O)c2ccc(Nc3ncc(Br)c(Nc4ccccc4Cl)n3)cc2)CC(C)(C)N1[O]`: the GI50 stood at 9.6 µM in the experiment on HeLa [1]; 3.8 µM in the experiment on A549 (A549, 48 h); 2.1 µM in the experiment on HepG2 (HepG2, 48 h); 3.2 µM in the experiment on LoVo. Further, the values for the half-maximal inhibitory concentration (IC50) on Aurora kinase A and on Aurora kinase B were 0.00046 µM and 0.00267 µM, respectively.
As for `CC1(C)CC(NC(=O)c2ccc(Nc3ncc([N+](=O)[O-])c(Nc4ccc(Cl)cc4)n3)cc2)CC(C)(C)N1[O]`, the 50% growth inhibitory concentration (GI50) in the experiment on HeLa [1] worked out at 33.3 µM; in the experiment with A549 (A549, 48 h) it was 5.6 µM; in the experiment on HepG2 (HepG2, 48 h), 13 µM; with LoVo, 27.8 µM. In addition, the IC50 at Aurora kinase A was 0.00161 µM; at Aurora kinase B, 0.00034 µM.
As for `CC1(C)CC(NC(=O)c2ccc(Nc3ncc([N+](=O)[O-])c(Nc4ccc(C(=O)Nc5ccc(Cl)cc5)cc4)n3)cc2)CC(C)(C)N1[O]`, the GI50 in the experiment with HeLa [1] stood at 53 µM; in the experiment on A549 (A549, 48 h), 17.2 µM; with HepG2 (HepG2, 48 h), 24.1 µM; with LoVo it was 46.3 µM. The IC50 at Aurora kinase A was 0.02 µM; at Aurora kinase B, 0.00067 µM.
Turning to `CC1(C)CC(NC(=O)c2ccc(Nc3ncc([N+](=O)[O-])c(Nc4ccccc4Cl)n3)cc2)CC(C)(C)N1[O]`, the GI50 in the experiment with HeLa [1] came to 53.1 µM; in the experiment with A549 (A549, 48 h), 2.8 µM; in the experiment on HepG2 (HepG2, 48 h), 3.7 µM; with LoVo, 35.2 µM. The half-maximal inhibitory concentration (IC50) at Aurora kinase A was 0.00186 µM; at Aurora kinase B, 0.00329 µM.
For `CC1(C)CC(NC(=O)c2ccc(Nc3ncc([N+](=O)[O-])c(Nc4ccccc4O)n3)cc2)CC(C)(C)N1[O]`, the GI50 in the experiment on HeLa [1] was found to be 13.9 µM; in the experiment with A549 (A549, 48 h) it was 11.2 µM; with HepG2 (HepG2, 48 h), 3.7 µM; in the experiment on LoVo, 28.3 µM. Moreover, the results for the IC50 at Aurora kinase A and on Aurora kinase B were 0.0085 µM and 0.0113 µM, respectively.
As for `CC1(C)CC(NC(=O)c2ccc(Nc3ncc([N+](=O)[O-])c(Nc4ccc(O)cc4)n3)cc2)CC(C)(C)N1[O]`, the GI50 in the experiment on HeLa [1] is 34.3 µM; in the experiment with A549 (A549, 48 h), 14.3 µM; with HepG2 (HepG2, 48 h), 21.5 µM; with LoVo, 43.8 µM. Also, the IC50 at Aurora kinase A is 0.00059 µM; at Aurora kinase B it was 0.0035 µM.
For `CC1(C)CC(NC(=O)c2ccc(Nc3nc(Nc4ccc(C(=O)O)cc4)ncc3F)cc2)CC(C)(C)N1[O]`, the GI50 with HeLa [1] stood at 21.3 µM; in the experiment with A549 it was 18.5 µM; in the experiment on HepG2, 26.8 µM; in the experiment on LoVo, 65.3 µM.
The matching figures for `CC1(C)CC(NC(=O)c2ccc(Nc3nc(Nc4ccc(C(=O)O)cc4)ncc3Cl)cc2)CC(C)(C)N1[O]`: 56.5 µM, above 100 µM, 48.2 µM and 56.6 µM.
As for `CC1(C)CC(NC(=O)c2ccc(Nc3ncc(F)c(Nc4ccccc4Cl)n3)cc2)CC(C)(C)N1[O]`, the GI50 in the experiment on HeLa [1] was 8.4 µM; with A549 (A549, 48 h) it was 2.3 µM; with HepG2 (HepG2, 48 h), 1.2 µM; with LoVo, 2.7 µM. Moreover, the IC50 on Aurora kinase A was 0.00018 µM; on Aurora kinase B, 0.00111 µM.
For the compound `CN1CCC(NC(=O)c2ccc(Nc3ncc(F)c(Nc4ccc(C(=O)Nc5ccccc5Cl)cc4)n3)cc2)CC1`, the concentration for 50% growth inhibition (GI50) is 11.3 µM with HeLa [1]; 8.9 µM in the experiment on A549 (A549, 48 h); 13.4 µM in the experiment on HepG2 (HepG2, 48 h); 12.4 µM in the experiment on LoVo. Moreover, the IC50 came out at 0.00228 µM at Aurora kinase A and 0.0491 µM on Aurora kinase B.
Take `CC1(C)CC(NC(=O)c2ccc(Nc3nc(Nc4ccc(C(=O)O)cc4)ncc3[N+](=O)[O-])cc2)CC(C)(C)N1[O]`: the 50% growth inhibitory concentration (GI50) with HeLa [1] amounted to 27.3 µM; in the experiment on A549, 29.6 µM; in the experiment on HepG2, 11.8 µM; in the experiment on LoVo, 27.4 µM.
Consider `CC1(C)CC(NC(=O)c2ccc(Nc3ncc([N+](=O)[O-])c(Nc4ccc(C(=O)Nc5cccc(Cl)c5)cc4)n3)cc2)CC(C)(C)N1[O]`, for which the 50% growth inhibitory concentration (GI50) in the experiment with HeLa [1] is 49.5 µM; in the experiment on A549 (A549, 48 h), 14.2 µM; with HepG2 (HepG2, 48 h) it was 12.5 µM; in the experiment with LoVo it was 39.6 µM. In addition, the IC50 on Aurora kinase A amounted to 0.00011 µM; at Aurora kinase B, 0.027 µM.
Turning to `CC1(C)CC(NC(=O)c2ccc(Nc3ncc([N+](=O)[O-])c(Nc4cccc(O)c4)n3)cc2)CC(C)(C)N1[O]`, the 50% growth inhibitory concentration (GI50) with HeLa [1] was 36.5 µM; in the experiment on A549 (A549, 48 h) it was 13.2 µM; in the experiment on HepG2 (HepG2, 48 h), 21.7 µM; with LoVo it was 39.6 µM. For the same compound, the concentration for half-maximal inhibition (IC50) is 0.00014 µM on Aurora kinase A and 0.0035 µM on Aurora kinase B.
